Measured values as given in ChEMBL document CHEMBL1152519, “Synthesis, structural activity-relationships, and biological evaluation of novel amide-based allosteric binding site antagonists in NR1A/NR2B N-methyl-D-aspartate receptors” (Bioorg Med Chem, 2009).
Calls of active or inactive are those of the source. No cut-off for these calls is given here.

Assays:
[1] = biological target: Glutamate NMDA receptor; Grin1/Grin2b (Rattus norvegicus, UniProt P35439+Q00960); test: Antagonist activity at rat recombinant NR1/NR2B receptor expressed in frog oocytes assessed as inhibition of glutamate/glycine-induced current by two electrode voltage clamp method; type: functional, cell-based, Oocyte
Outline: (§1)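 Xenopus oocytes expressing NR1/NR2 (wild type or amino terminal domain deletion mutant) recorded by TEVC at −40 mV, room temperature, pH 7.4–7.6, with EDTA 10 μM. Maximal glutamate/glycine applied alone, then with 5–8 successive compound concentrations. Leak-corrected; responses under 50 nA excluded. IC50 from fitted composite curve. NR1/NR2A oocytes were pre-incubated in 50 μM BAPTA-AM.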

[2] = biological target: Glutamate NMDA receptor; Grin1/Grin2a (Rattus norvegicus) (UniProt P35439+Q00959); test: Antagonist activity at rat recombinant NR1/NR2A receptor expressed in Xenopus laevis oocytes assessed as inhibition of glutamate/glycine-induced current at 3 uM by two electrode voltage clamp method relative to control; type: functional, cell-based; settings: Oocyte
Outline: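 Xenopus oocytes injected with NR1-1a (3–5 ng) plus NR2A, 2B, 2C or 2D cRNA (7–10 ng), kept at 15 °C. Voltage clamp at −40 mV. Responses to 50 μM glutamate + 30 μM glycine with 3 μM compound, as % of response without compound. NR2A oocytes pre-loaded with 50 μM BAPTA-AM. Mean ± SEM, 4–10 oocytes; paired t-test.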

[3] = biological target: hERG (KCNH2) (Homo sapiens, UniProt Q12809); test: Displacement of [3H]astemizole from human recombinant ERG expressed in HEK293 cells at 10 uM; type: cell-based; settings: HEK293 cells expressing human recombinant ERG, probe [3H]astemizole, read-out: Activity
[4] = biological target: T1, Glutamate NMDA receptor; Grin1/Grin2b (Rattus norvegicus) (UniProt P35439+Q00960); test: Antagonist activity at rat recombinant NR1/NR2B receptor expressed in Xenopus laevis oocytes assessed as voltage-independent inhibition of glutamate/glycine-induced current at 0.054 uM by two electrode voltage clamp method; type: functional, cell-based; settings: Oocyte
Outline: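 Rat NR1/NR2B oocytes were voltage clamped and the current–voltage relation recorded for 50 μM glutamate plus 30 μM glycine, with and without 0.054 μM compound coapplied; n = 5.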

[5] = biological target: T1, Glutamate NMDA receptor; Grin1/Grin2b (Rattus norvegicus); test: Antagonist activity at rat recombinant NR1/NR2B receptor expressed in Xenopus laevis oocytes assessed as inhibition of glutamate/glycine-induced current at 3 uM by two electrode voltage clamp method; type: functional, cell-based; settings: Oocyte
Outline: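 Oocytes (stage V–VI, Xenopus laevis) injected with NR1 and NR2 cRNA, held 1–7 d at 15 °C. TEVC at −40 mV, 23 °C, in 90 NaCl/1 KCl/10 HEPES/0.5 BaCl2 (mM) plus 10 μM EDTA. Current to 50 μM glutamate plus 30 μM glycine with 3 μM compound, given as percent of control; 4–10 oocytes.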

[6] = biological target: Glutamate receptor ionotropic, NMDA 2B (Mus musculus, UniProt P35438+Q01097, D101A); test: Antagonist activity at mouse NR1/NR2B receptor D101A mutant expressed in Xenopus laevis oocytes assessed as inhibition of glutamate/glycine-induced current by two electrode voltage clamp method; type: functional, cell-based, Oocyte
Outline: (§2)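 Oocytes express NR1/NR2B amino-terminal-domain mutants (mouse D101A point mutant; rat ATD deletion). Concentration–effect curves were recorded by two-electrode voltage clamp at −40 mV and 23 °C, with 50 μM glutamate plus 30 μM glycine. Each step is compound plus agonists, expressed relative to agonists alone.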

[7] = test system: MDCK; test: Apparent permeability from basolateral to apical side of MDR1-expressing MDCK cells at 5 uM after 2 hrs by LC-MS/MS analysis; type: ADME, cell-based, Canis lupus familiaris; settings: dog
Outline: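 MDR1-MDCK monolayers grown 7–11 days on Transwells. Compound at 5 μM in HBSS pH 7.4 (final DMSO ≤1%) added apically (A–B) or basally (B–A). Incubated 2 h at 37 °C; both compartments quantified by LC–MS/MS against a >4-point calibration. Papp given in ×10−6 cm/s; efflux ratio = B–A/A–B. Duplicates.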

[8] = test system: Oocyte; test: Antagonist activity at rat NR1/NR2B receptor deltaATD mutant expressed in Xenopus laevis oocytes assessed as inhibition of glutamate/glycine-induced current at 0.01 to 100 uM by two electrode voltage clamp method; type: functional, cell-based; outline: as §2
[9] = biological target: Glutamate receptor ionotropic, NMDA 1/NMDA 2B (Mus musculus) (UniProt P35438+Q01097); test: Antagonist activity at mouse recombinant NR1/NR2B receptor expressed in Xenopus laevis oocytes assessed as inhibition of glutamate/glycine-induced current at 3 uM by two electrode voltage clamp method; type: functional, cell-based; settings: Oocyte
[10] = biological target: Glutamate receptor 1 (Rattus norvegicus) (UniProt P19490); test: Antagonist activity at rat recombinant GluR1 expressed in Xenopus laevis oocytes assessed as inhibition of glutamate-induced current at 3 uM by two electrode voltage clamp method relative to control; type: functional, cell-based; settings: Oocyte
Outline: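 GluR1 homomers expressed from 5–10 ng cRNA in Xenopus oocytes. Clamped at −40 mV. Currents evoked by 100 μM glutamate with 3 μM compound, expressed as % of control without compound. Mean ± SEM, 4–10 oocytes; paired t-test.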

[11] = biological target: Glutamate receptor ionotropic, NMDA 1/NMDA 2B (Mus musculus, UniProt P35438+Q01097); test: Antagonist activity at mouse recombinant NR1/NR2B receptor expressed in frog oocytes assessed as inhibition of glutamate/glycine-induced current by two electrode voltage clamp method; type: functional, cell-based, Oocyte
Outline: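 Xenopus oocytes injected with 3–5 ng NR1 and 7–10 ng NR2 cRNA, kept in Barth's solution at 15 °C, recorded 2–7 d later at 23 °C under two-electrode voltage clamp at −40 mV. Bath was 90 NaCl, 1 KCl, 10 HEPES, 0.5 BaCl2 (mM), pH 7.4/7.6, plus 10 μM EDTA. Glutamate (50–100 μM) plus glycine 30 μM was applied, then 5–8 inhibitor concentrations. Leak-corrected; n = 11 oocytes from 2 frogs.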

[12] = biological target: Glutamate NMDA receptor; Grin1/Grin2a (Rattus norvegicus, UniProt P35439+Q00959); test: Antagonist activity at rat recombinant NR1/NR2A receptor expressed in Xenopus laevis oocytes assessed as inhibition of glutamate/glycine-induced current by two electrode voltage clamp method; type: functional, cell-based, Oocyte; outline: as §1
[13] = biological target: Glutamate receptor ionotropic, kainate 2 (Rattus norvegicus) (UniProt P42260); test: Antagonist activity at rat recombinant GluR6 expressed in Xenopus laevis oocytes assessed as inhibition of concanavalin A/glutamate-induced current at 3 uM by two electrode voltage clamp method relative to control; type: functional, cell-based; settings: Oocyte
Outline: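 Oocytes expressing homomeric GluR6 (5–10 ng cRNA) pretreated 5 min with 10 μM concanavalin-A. Currents evoked by 100 μM glutamate at −40 mV, with or without 3 μM compound, and given as percent of control. Mean ± SEM of 4–10 oocytes; paired t-test.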

[14] = Antagonist activity at rat NR1/NR2B receptor deltaATD mutant expressed in Xenopus laevis oocytes assessed as inhibition of glutamate/glycine-induced current by two electrode voltage clamp method; type: functional, cell-based; settings: Oocyte; outline: as §1

Chain of Glutamate receptor ionotropic, kainate 2 (Rattus norvegicus) (P42260 whole entry): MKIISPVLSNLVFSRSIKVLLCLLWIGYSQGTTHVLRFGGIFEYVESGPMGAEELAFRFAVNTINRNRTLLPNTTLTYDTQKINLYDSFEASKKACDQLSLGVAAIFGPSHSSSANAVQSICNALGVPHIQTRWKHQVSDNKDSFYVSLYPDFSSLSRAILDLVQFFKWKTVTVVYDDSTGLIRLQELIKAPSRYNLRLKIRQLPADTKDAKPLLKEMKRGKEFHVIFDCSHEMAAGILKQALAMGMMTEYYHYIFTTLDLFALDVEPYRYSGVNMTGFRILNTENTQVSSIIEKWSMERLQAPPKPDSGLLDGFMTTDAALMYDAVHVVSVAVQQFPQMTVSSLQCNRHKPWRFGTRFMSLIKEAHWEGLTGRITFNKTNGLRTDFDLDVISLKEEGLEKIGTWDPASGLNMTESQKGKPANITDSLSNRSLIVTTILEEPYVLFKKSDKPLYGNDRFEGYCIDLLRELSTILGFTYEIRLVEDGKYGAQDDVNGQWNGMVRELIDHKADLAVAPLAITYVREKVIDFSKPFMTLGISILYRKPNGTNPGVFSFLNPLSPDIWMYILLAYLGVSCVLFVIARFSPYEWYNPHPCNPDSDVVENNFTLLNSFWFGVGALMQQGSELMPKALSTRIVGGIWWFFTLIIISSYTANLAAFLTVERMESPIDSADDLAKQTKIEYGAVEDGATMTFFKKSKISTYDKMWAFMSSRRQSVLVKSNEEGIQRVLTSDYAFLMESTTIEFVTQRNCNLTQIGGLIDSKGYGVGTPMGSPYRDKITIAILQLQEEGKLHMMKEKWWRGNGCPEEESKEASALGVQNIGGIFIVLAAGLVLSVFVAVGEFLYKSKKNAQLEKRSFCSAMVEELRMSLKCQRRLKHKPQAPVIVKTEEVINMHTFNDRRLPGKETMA
Chain of Glutamate receptor 1 (Rattus norvegicus) (P19490 whole entry): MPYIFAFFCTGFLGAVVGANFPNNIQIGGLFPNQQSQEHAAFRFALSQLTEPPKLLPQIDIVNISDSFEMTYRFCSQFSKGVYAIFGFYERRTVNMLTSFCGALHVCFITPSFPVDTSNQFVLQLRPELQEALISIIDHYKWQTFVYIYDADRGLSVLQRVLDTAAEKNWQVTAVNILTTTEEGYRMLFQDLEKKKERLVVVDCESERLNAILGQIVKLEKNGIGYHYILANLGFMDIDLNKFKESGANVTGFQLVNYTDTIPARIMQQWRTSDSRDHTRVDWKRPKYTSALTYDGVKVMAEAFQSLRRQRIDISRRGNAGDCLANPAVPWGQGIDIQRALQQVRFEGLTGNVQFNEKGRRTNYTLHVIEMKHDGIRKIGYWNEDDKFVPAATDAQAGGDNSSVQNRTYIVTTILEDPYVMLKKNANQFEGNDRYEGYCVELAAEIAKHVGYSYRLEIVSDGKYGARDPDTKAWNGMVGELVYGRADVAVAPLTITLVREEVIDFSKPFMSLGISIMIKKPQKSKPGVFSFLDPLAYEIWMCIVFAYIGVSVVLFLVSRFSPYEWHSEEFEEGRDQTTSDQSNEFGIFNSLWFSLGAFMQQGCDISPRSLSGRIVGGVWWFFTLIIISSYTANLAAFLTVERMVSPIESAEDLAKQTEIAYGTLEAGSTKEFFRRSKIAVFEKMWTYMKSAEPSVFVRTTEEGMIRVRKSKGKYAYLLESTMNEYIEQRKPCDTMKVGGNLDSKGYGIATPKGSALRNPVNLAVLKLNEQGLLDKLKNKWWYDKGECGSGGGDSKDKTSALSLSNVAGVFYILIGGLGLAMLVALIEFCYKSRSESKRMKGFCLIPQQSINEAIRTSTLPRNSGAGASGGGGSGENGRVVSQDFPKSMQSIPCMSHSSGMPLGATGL
Chain of Glutamate receptor ionotropic, NMDA 1/NMDA 2B (Q01097 whole entry, other chains not shown): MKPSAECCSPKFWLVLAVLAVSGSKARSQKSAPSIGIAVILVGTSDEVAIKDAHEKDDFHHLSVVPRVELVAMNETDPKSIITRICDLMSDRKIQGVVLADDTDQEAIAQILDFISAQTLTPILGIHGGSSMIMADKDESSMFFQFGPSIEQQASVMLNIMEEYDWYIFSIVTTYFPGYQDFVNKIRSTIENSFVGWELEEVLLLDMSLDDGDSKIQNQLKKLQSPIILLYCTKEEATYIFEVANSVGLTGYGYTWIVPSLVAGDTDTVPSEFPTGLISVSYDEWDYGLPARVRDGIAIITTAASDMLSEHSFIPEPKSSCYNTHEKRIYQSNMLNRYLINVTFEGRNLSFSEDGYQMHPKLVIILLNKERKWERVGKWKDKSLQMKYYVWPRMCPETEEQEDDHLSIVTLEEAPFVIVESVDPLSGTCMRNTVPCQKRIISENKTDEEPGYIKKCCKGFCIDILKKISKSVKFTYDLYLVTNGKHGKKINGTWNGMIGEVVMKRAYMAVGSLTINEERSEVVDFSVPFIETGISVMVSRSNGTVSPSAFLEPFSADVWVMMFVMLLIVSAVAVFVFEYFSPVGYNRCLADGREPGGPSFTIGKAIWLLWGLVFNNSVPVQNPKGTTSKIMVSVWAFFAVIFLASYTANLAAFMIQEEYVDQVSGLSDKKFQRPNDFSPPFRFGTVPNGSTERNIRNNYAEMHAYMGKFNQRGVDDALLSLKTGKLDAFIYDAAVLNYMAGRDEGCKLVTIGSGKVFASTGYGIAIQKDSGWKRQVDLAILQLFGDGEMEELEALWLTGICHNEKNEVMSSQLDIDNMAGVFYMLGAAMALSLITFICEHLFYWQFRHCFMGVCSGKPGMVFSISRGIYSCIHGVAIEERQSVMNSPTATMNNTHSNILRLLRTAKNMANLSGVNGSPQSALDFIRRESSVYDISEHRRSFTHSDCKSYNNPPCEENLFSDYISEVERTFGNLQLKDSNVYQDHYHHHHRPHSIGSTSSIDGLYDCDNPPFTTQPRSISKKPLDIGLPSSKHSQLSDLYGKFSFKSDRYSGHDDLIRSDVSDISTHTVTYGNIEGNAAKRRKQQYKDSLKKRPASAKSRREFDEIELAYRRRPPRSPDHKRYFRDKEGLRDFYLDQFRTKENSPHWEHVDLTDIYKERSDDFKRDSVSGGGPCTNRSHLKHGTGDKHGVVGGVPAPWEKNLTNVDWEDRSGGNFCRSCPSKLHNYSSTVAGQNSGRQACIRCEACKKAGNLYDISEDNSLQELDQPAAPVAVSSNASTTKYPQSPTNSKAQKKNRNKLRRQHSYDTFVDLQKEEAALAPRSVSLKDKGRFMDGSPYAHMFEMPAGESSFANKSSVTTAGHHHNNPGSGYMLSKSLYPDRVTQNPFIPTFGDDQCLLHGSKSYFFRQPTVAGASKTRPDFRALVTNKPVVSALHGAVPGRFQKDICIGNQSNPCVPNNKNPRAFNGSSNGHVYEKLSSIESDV
Chain of Glutamate receptor ionotropic, NMDA 2B (Q01097 whole entry D101A, one chain of several): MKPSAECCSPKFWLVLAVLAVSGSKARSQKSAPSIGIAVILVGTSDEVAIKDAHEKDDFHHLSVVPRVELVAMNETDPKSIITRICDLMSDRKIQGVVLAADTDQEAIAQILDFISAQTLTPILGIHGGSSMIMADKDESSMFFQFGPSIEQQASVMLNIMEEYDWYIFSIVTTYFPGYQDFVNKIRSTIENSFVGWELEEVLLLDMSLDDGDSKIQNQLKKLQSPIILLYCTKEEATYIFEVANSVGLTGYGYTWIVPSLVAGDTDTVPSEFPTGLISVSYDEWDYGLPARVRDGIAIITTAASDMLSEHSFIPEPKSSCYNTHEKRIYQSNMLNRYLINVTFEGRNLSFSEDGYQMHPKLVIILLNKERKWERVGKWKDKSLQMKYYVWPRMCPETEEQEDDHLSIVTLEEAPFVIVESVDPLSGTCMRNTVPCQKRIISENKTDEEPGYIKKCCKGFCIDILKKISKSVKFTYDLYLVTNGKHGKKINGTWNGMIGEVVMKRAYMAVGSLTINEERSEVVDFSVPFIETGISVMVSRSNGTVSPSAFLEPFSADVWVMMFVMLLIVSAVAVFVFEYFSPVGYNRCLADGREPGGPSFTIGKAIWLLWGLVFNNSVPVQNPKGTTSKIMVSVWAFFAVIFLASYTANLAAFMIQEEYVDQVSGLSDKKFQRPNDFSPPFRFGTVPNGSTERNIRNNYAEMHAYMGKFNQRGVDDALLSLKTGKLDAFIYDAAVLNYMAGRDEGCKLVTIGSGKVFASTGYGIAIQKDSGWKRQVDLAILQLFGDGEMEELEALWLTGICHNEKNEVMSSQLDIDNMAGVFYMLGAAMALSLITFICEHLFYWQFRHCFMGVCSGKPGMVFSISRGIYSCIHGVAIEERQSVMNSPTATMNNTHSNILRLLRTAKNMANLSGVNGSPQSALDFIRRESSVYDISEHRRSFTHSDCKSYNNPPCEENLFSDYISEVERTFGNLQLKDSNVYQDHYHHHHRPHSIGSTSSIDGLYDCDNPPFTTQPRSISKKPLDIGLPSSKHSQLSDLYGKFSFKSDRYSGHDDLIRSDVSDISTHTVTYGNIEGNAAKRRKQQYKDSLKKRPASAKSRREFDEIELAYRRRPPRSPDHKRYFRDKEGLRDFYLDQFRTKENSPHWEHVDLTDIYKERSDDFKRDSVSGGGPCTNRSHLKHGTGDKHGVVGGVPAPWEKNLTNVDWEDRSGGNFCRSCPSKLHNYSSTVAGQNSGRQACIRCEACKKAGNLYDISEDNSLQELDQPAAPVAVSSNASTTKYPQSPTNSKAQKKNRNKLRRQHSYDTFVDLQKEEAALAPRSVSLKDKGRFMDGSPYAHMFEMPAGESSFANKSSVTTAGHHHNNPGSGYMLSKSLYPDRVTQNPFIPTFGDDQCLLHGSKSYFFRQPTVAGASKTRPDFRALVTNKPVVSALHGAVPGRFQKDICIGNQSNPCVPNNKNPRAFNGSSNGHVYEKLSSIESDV

CS(=O)(=O)Nc1ccc(OCC(=O)NCCNc2ccc(Cl)c(Cl)c2)cc1
IC50 [1]: 0.057 µM | % response [2]: 92% | inhibition at 10 µM [3]: 43% | inhibition [4]: Active | inhibition [5]: 88% | IC50 [6]: 52 µM | Papp [7]: 63.2 ×10⁻⁶ cm/s | inhibition [8]: inactive | inhibition [9]: 78% | % response [10]: 101% | IC50 [11]: 0.036 µM | IC50 [12]: 82 µM | % response [13]: 99% | IC50 [14]: 563 µM
